Test results published in ChEMBL document CHEMBL4130559, “Structure-Based Discovery of Thiosemicarbazone Metalloproteinase Inhibitors for Hemorrhage Treatment in Snakebites” (ACS Med Chem Lett, 2017).
pIC50: −log10 of the molar value.

Experiments:
[1] = molecular target: T1, Snake venom metalloproteinase neuwiedase (Bothrops pauloensis, UniProt Q9I9R4); test: Inhibition of Bothrops pauloensis MP1 assessed as reduction in azocaseinolytic activity after 30 mins; conditions: for pIC50: read-out: IC50
T1 sequence (Q9I9R4 whole entry): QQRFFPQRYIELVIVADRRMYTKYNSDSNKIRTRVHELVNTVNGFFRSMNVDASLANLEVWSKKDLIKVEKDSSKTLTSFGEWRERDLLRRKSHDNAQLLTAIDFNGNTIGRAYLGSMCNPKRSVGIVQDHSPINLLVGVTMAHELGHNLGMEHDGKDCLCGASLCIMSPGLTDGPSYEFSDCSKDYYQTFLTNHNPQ
Summary of the method: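 Purified BpMP-I (7.5 μg per reaction) was preincubated with compound for 30 min at 37 °C. It was then added to azocasein (1 mg/mL) in 0.05 M Tris–HCl pH 7.8 with 0.15 M NaCl and incubated for 30 min at 37 °C. The reaction was stopped with 20% TCA, held 30 min at room temperature and centrifuged. Supernatant was read at A405. IC50 is the concentration giving 50% loss of azocaseinolytic activity.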

[2] = system: Snake venom; test: Antihemorrhagic activity in Bothrops pauloensis crude venom injected Swiss mouse assessed as reduction in hemorrhagic halo at 1:20 venom to compound ratio administered via intradermal route; type: functional
[3] = system: Snake venom; test: Antihemorrhagic activity in Bothrops pauloensis crude venom injected Swiss mouse assessed as reduction in hemorrhagic halo at 1:1 to 1:20 venom to compound ratio administered via intradermal route; type: functional
[4] = system: Snake venom; test: Antihemorrhagic activity in Bothrops pauloensis crude venom injected Swiss mouse assessed as reduction in hemorrhagic halo at 1:5 venom to compound ratio administered via intradermal route; type: functional; design: scale not given: the % may be the effect or the level left
[5] = system: Snake venom; test: Antihemorrhagic activity in Bothrops pauloensis crude venom injected Swiss mouse assessed as reduction in hemorrhagic halo at 1:1 venom to compound ratio administered via intradermal route; type: functional; design: scale not given: the % may be the effect or the level left
[6] = system: Snake venom; test: Antihemorrhagic activity in Bothrops pauloensis crude venom injected Swiss mouse assessed as reduction in hemorrhagic halo at 1:10 venom to compound ratio administered via intradermal route; type: functional; design: scale not given: the % may be the effect or the level left
[7] = system: Snake venom; test: Antihemorrhagic activity in Bothrops pauloensis crude venom injected Swiss mouse assessed as reduction in hemorrhagic halo at 1:10 venom to compound ratio administered via intradermal route 10 mins after venom injection; type: functional; design: scale not given: the % may be the effect or the level left
Summary of the method: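 Treatment protocol in Swiss male mice (n = 4, 18–22 g). B. pauloensis crude venom (16.3 μg, two minimum hemorrhagic doses) was injected intradermally in the dorsal region. Compound followed 10 min later by the same route at 1:10 venom/compound (w/w). At 150 min the mice were anesthetized and killed, and the skin halo was measured by caliper. Results are percent inhibition versus venom-only controls, mean ± SD.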

| SMILES | pIC50 [1] | IC50 [1] | also measured |
| --- | --- | --- | --- |
| COc1ccc(/C=N/NC(N)=S)cc1O | 2.47 | – | – |
| NC(=O)N/N=C/c1cccc(O)c1 | – | Not Active | – |
| COc1ccc(/C(CCC(=O)O)=N/NC(N)=S)cc1 | 4.10 | – | inhibition (INH) [2]: 43% |
| COc1ccc(/C(CCCC(=O)O)=N/NC(N)=S)cc1 | 5.75 | – | Activity [3]: Dose-dependent effect; Activity [4]: 84%; inhibition (INH) [2]: 100%; Activity [5]: 41%; Activity [6]: 100%; Activity [7]: 31% |
| NC(=O)N/N=C/c1ccc(O)cc1O | – | Not Active | – |
| NC(=O)N/N=C/c1ccc(O)cc1 | – | Not Active | – |
| c1cnc2c(c1)ccc1cccnc12 [PHENANTHROLINE] | 3.33 | – | – |
| NC(=O)N/N=C/c1ccc(Cl)cc1 | – | Not Active | – |
| NC(=S)N/N=C/c1ccc(Cl)cc1 | 2.37 | – | – |
| COc1ccc(/C=N/NC(N)=O)cc1 | – | Not Active | – |
| NC(=O)N/N=C/c1ccc(C(=O)O)cc1 | – | Not Active | – |
| NC(=S)N/N=C/c1ccccc1 [PHENYLTHIOSEMICARBAZONE] | 2.37 | – | – |
| NC(=S)N/N=C/c1ccc(Br)cc1 | 2.50 | – | – |
| COc1ccc(/C=N/NC(N)=S)cc1 | 2.52 | – | – |
